# Measurements: ChEMBL document CHEMBL4513216, “Probing the Open Global Health Chemical Diversity Library for Multistage-Active Starting Points for Next-Generation Antimalarials” (ACS Infect Dis, 2020)
# Test: Toxicity liver stage against HepG2, at 10uM
# Assay type: cell-based
# Set-up: test concentration 10 uM, cell line HepG2-A16-CD81EGFP
# Conditions: human, HepG2-A16-CD81EGFP cells; read-out: INHIBITION
# In short: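 Uninfected HepG2-A16-CD81EGFP cells, 3 × 10^3 per well, 1536-well, plated on prespotted compound at 10 μM final, parasite-free screening media added to match infected plates; puromycin 10 μM positive, DMSO 0.5% negative; run in parallel with 48 h PbLuc assay at 37 °C, 5% CO2; viability by CellTiter-Glo luminescence, normalized to controls.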
row,Compound,cytotoxicity at 10 µM
1,Cc1ccc(F)cc1NC(=O)NCC(C)N1CCOCC1 (stereo not given),2.6%
2,CN(C)c1nc2sc(C(=O)N3CCN(C(=O)OC(C)(C)C)CC3)cc2s1,1.71%
3,Cc1ccc(S(=O)(=O)Cc2noc([C@@H]3C[C@@H](O)CN3)n2)cc1,-5.78%
4,CS(=O)(=O)c1ccc(CNC[C@H]2COCc3nc4ccccc4n32)cc1,-1.28%
5,Cn1ccnc1CN1C[C@H]2CN(S(C)(=O)=O)CCN2C1=O,-6.04%
6,O=C(NC1CCCc2c1[nH]c1ccc(F)cc21)c1n[nH]c2c1CCCC2 (stereo not given),46.4%
7,O=C(O)C1CCN(c2nc3c(-c4ccccc4F)csc3c(=O)[nH]2)CC1,-10%
8,CN(C)C1COC2(CCN(C(=O)c3cccnc3)CC2)C1 (stereo not given),3.53%
9,Cc1ccc(N2CC[C@@H]3CN(Cc4c[nH]cn4)C[C@@H]3C2)nn1,7.43%
10,Cc1ccc(C(=O)N2CCO[C@H]3[C@H](OCCN(C)C)CC[C@@H]32)cn1,4.85%
11,O=C(CCn1ccc2ccc(Cl)cc21)NCc1ccc(C(=O)O)cc1,-0.411%
12,COCC1c2nnn(CC3CC3)c2CCN1C(=O)Cc1cccs1 (stereo not given),-15.8%
13,O=C(c1ccccn1)N1Cc2nccn2CC(COc2cccnc2)C1 (stereo not given),-9.52%
14,CCOCC1CN(C(=O)N(C)C)Cc2nn(C)cc21 (stereo not given),-11.9%
15,CC1CCCN(C(=O)c2cc(-c3ccco3)cs2)C1 (stereo not given),7%
16,NCc1n[nH]c(-c2cccc(F)c2)n1,-167%
17,O=C(c1cc2cccc(F)c2[nH]1)N1C[C@@H](O)[C@H](N2CCOCC2)C1,0.0453%
18,CNc1cc(CCNC(=O)C2CCCC2)nc(-c2ccccn2)n1,1.76%
19,Cc1nnc(N2CCOC(C)(C(=O)N(C)C)C2)c2ccccc12 (stereo not given),10.4%
20,Cn1cnc2ccc(NC(=O)CC3CCN(S(C)(=O)=O)CC3)cc21,22.6%
21,Cn1cc(Cl)c(C(=O)N2CCc3nc4sccc4c(=O)n3CC2)n1,-3.04%
22,COCCN1CCN(Cc2cnc(C)nc2)CC1,-22.8%

row,Compound,cytotoxicity at 10 µM
1,Cc1nn(C)c(C)c1CN1CCCC1c1nccc(CN(C)C)n1 (stereo not given),-28.1%
2,O=C(c1cccnc1)N1CCCC(Cc2nccs2)C1 (stereo not given),-2.86%
3,CC(Cc1ccccc1F)C(=O)Nc1ccc(OCCC(N)=O)cc1 (stereo not given),-5.56%
4,CC(CNC(=O)c1cc(-n2cccn2)ccn1)Cn1ccnc1 (stereo not given),-3.43%
5,CC(C)(C)c1ccc2c(c1)CCN2C(=O)c1nc(=O)[nH][nH]1,-3.74%
6,Cc1ccc(CN(C)C(=O)C(C)n2cncn2)o1 (stereo not given),-3.33%
7,COCCN1CCN(CC(=O)NC2(C#N)CCCC2)CC1,3.5%
8,CC(C)c1nc(CN2CCN(C(=O)OC(C)(C)C)C(C)C2)no1 (stereo not given),1.62%
9,CCSc1cc(C(=O)NC(C)c2cccc(N3CCOC3=O)c2)ccn1 (stereo not given),24.1%
10,CC(C)COC(=O)N1CCCN(C(C)c2nc(C(C)C)no2)CC1 (stereo not given),6.85%
11,Cc1nc2n(n1)CC(NCc1ccccc1OCC(=O)N(C)C)CC2 (stereo not given),7.61%
12,O=C(Nc1cccs1)N(CCO)CCOCC(F)(F)F,3.84%
13,Cc1ccc(C)c(S(=O)(=O)NC(=O)COc2cccc(C#N)c2)c1,9.7%
14,CC(NC(=O)Nc1ccc(OC2CCCC2)cc1)c1nc[nH]n1 (stereo not given),-5.42%
15,CS(=O)(=O)CCCSc1cccc(C#N)c1,-1.38%
16,Cc1cnn(CCNCC(O)c2ccc3c(c2)OCCO3)c1 (stereo not given),3.31%
17,Cc1c(C(C)NC(=O)C2CCCC2)cnn1C (stereo not given),-10.9%
18,CNC(=O)CN1CCN(C(=O)Nc2ccc(Cl)cc2F)CC1,1.41%
19,Cc1cccc(NC(=O)c2sc(C)nc2C)n1,5.52%
20,COc1cccc2[nH]cc(CCNC(=O)N3CCOCC3C3CC3)c12 (stereo not given),12.1%
21,CCN(C)C(=O)C1(c2ccc(F)cc2F)CCC1,-7.74%
22,Cc1cc(CNC(=O)N2CCN(Cc3ccccc3)C[C@H]2C)on1,-131%

row,Compound,cytotoxicity at 10 µM
1,Cc1nc(-c2ccccc2C)n(CC(=O)NC(C)C)n1,7.47%
2,O=C(CS(=O)(=O)C1CCCC1)NC1CCCc2cc(OC(F)F)ccc21 (stereo not given),4.84%
3,Cc1nccn1CCCNc1ccc(Cl)c(C#N)n1,-7.62%
4,COCC(C)NC(=O)CN1CCCC1 (stereo not given),-7.42%
5,Cc1ccc(N2CCCC(N3CCC4(CC3)OCCO4)C2=O)cc1 (stereo not given),6.7%
6,Cc1n[nH]cc1CNC1(c2ccc(Br)cc2)CC1,13.9%
7,O=C(NCC1(O)CCSC1)c1cccc(-n2cccn2)c1 (stereo not given),-3.5%
8,COc1cccc(NC(=O)CNc2ccc(C(=O)N(C)C)c(Cl)c2)c1,6.91%
9,Cc1ccc(NC(=O)N(C)CC(O)COCCOC(C)C)c(Br)c1 (stereo not given),11.2%
10,CC1CN(c2ccc(C#N)cn2)CCN1c1ccc2nncn2n1 (stereo not given),1.42%
11,O=C(NCC(O)C1CC1)Nc1cnn(Cc2ccccc2)c1 (stereo not given),4.85%
12,Cc1cccn2cc(C[S+]([O-])Cc3noc(C(C)C)n3)nc12 (stereo not given),6.13%
13,CCCc1nc(CNc2ccc(F)c(F)c2)no1,8.93%
14,Cc1cc(C)n(-c2cncc(NCCNC(=O)CC3CCCC3)n2)n1,-5.71%
15,Cc1cc(S(=O)(=O)Nc2cccc(-n3cccc3)c2)sc1C(=O)O,-2.23%
16,CNC(=O)CS(=O)(=O)Cc1coc(-c2ccc(F)cc2)n1,-9.44%
17,Cc1noc(C(C)C)c1C(=O)N1CCOCC1CC(=O)c1ccco1 (stereo not given),2.09%
18,CO[C@@H]1CC[C@H]2[C@H]1OCCN2C(=O)c1nn(C)c2ccccc12,1.31%
19,Cc1nc(CN2CCO[C@@H]3CN(C(=O)CN(C)C)CC[C@@H]3C2)cs1,-0.587%
20,CCc1ccc(CN2CCN(c3cccc(OC)c3)C(=O)C2)nc1,1.76%
21,Cn1ccnc1-c1ccc(NCC2COc3ccccc3O2)nn1 (stereo not given),3.31%
22,C[C@@H]1CN(C(=O)c2nc3ccc(Cl)cn3c2-c2ncc[nH]2)C[C@H](C)O1,-6.01%

row,Compound,cytotoxicity at 10 µM
1,Cc1noc(C)c1CN1C[C@@H](NC(=O)N(C)C)[C@H](C(C)C)C1,5.35%
2,COc1ccc2[nH]nc(CN3CCC(C(C)N(C)C)CC3)c2c1 (stereo not given),-1.45%
3,COc1ccccc1C1CNC(=O)c2nc(-c3c(C)n[nH]c3C)[nH]c2C1 (stereo not given),-8%
4,CCC(O)Cn1cc(C2=CCN(Cc3ccc(OC)cc3)CC2)cn1 (stereo not given),-3.94%
5,N[C@@H]1CC[C@H](C(=O)NCCc2nc(-c3ccccc3)cs2)C1,-11.3%
6,CC(C)OC(=O)N1CCC(c2nnc(Cn3ccnc3)n2C)CC1,-120%
7,O=C(COCC(F)(F)C(F)F)N1CCC2(CCCN(CCO)C2=O)C1 (stereo not given),8.77%
8,CCC(O)CNc1nccc(-c2ccc(C)nc2C)n1 (stereo not given),-2.92%
9,COc1nccnc1N1CCC2(CCCN(C(C)C)C2=O)C1 (stereo not given),2.57%
10,CC(C)N1CC2(CCCN(c3ccccn3)C2)CCC1=O (stereo not given),-0.608%
11,Cc1ccc(CC(=O)N2C[C@@H](CN(C)C)[C@@H](CO)C2)cc1C,-14%
12,NC(=O)C1CCCN(C(=O)c2ccc(-n3ccnc3)cc2)C1 (stereo not given),-4.4%
13,CCc1nc(NC(=O)NCCc2cccc(C)n2)nn1C,2.48%
14,OCCN1CCc2[nH]nc(C(c3ccccc3)c3ccccc3)c2C1,-2.98%
15,O=C(C1CC(=O)N(C2CC2)C1)N1CCN(CCn2cccc2)CC1 (stereo not given),-12%
16,CC(c1ccccc1)n1c(SCC(=O)O)nnc1-c1ccccc1Cl (stereo not given),1.31%
17,CCS(=O)(=O)c1ccccc1N1CCC(NC(=O)C2CC2)CC1,-1.58%
18,CCCC(C)N(C)C(=O)c1nc(S(C)(=O)=O)n2ccccc12 (stereo not given),-8.16%
19,Cn1cc(CCNCc2cc(Cl)c3c(c2)OCCO3)cn1,-9.69%
20,Cc1noc(C)c1CC(=O)NCc1ccnc(OCC(F)(F)F)c1,-7.83%
21,COc1ccc(C)cc1C(=O)N1CCCC(n2nc(C)nc2C)C1 (stereo not given),-5.68%
22,O=C(CCCN1C(=O)CCC1=O)NCC1(c2ccccc2)CCC1,-17.1%

row,Compound,cytotoxicity at 10 µM
1,CC(NC(=O)NCCn1ccnc1)c1ccc2c(c1)OCCCO2 (stereo not given),-7.27%
2,CCOCCN1CCN(Cc2cccc(C(=O)N(C)C)c2)CC1C (stereo not given),3.57%
3,O=C(c1ccc2c(c1)OCO2)N1CCCC(n2ccnc2)C1 (stereo not given),-7.6%
4,Cc1cnn(CC2CCCN2Cc2noc(C(C)(C)C)n2)c1 (stereo not given),-10.7%
5,CC(C)c1n[nH]c(C2CN(Cc3nnc(C4CC4)o3)CCO2)n1 (stereo not given),-10.1%
6,Cc1csc(N2CCCN(C(=O)c3cnns3)CC2)n1,5.92%
7,COCc1ccccc1CNCc1c(C)nn(C)c1N(C)C,-8.45%
8,CCOc1c(CNCCCn2ccnc2)cc(Cl)cc1OC,-3.88%
9,Cn1cc(C(=O)N[C@H]2CN(Cc3nccs3)[C@@H]3CCCO[C@H]23)cn1,0.893%
10,c1cnc(N2CCOC3(COCCN(Cc4cc[nH]n4)C3)C2)nc1 (stereo not given),11.8%
11,O=C(NCC1CC1)[C@@H]1CCO[C@@H]2CCN(Cc3ccsc3)C[C@H]21,-76.5%
12,CCc1ncnc2c1CCN(Cc1ccccn1)CC2,1.39%
13,CC(C)c1nn(C)c(N(C)C)c1CNCc1ccccc1CO,-9.89%
14,O=C1CC2(CCN(CCO)C2)CN1c1cccc(F)c1 (stereo not given),-149%
15,O=C(NCc1cccnc1)[C@@H]1C[C@@H]2CCN(c3ncc(F)cn3)C[C@@H]2O1,-72.1%
16,CCCN1CCc2[nH]nc(C(=O)N3CCNC(=O)C3)c2C1,14.9%
17,Cc1nc(Cn2c3c(ccc2=O)CCN(CC2CC2)CC3)cs1,1.63%
18,CCN1CCC2(CC1)CC(NC(=O)c1ccnnc1)c1ccccc12 (stereo not given),-6.9%
19,Cn1nc(Cn2ccnc2)c2c1CN(Cc1ccoc1)C2,0.319%
20,CN1Cc2ccccc2CC2(CCN(CCO)CC2)C1=O,-6.58%
21,COCC1CN(C(=O)COc2ccccc2C)Cc2ncn(C)c21 (stereo not given),-2.17%
22,CNC(=O)C1CCC2(CCNCC2)C1 (stereo not given),6.41%
